Assay results published in ChEMBL document CHEMBL2203194, “Phenolic compounds from Caesalpinia sappan heartwood and their anti-inflammatory activity” (J Nat Prod, 2012).
Activity calls are given as the source filed them. The calls are words filed in the database; no cut-off is given here.

How the values were obtained:
RAW264.7 [1] = test: Cytotoxicity against mouse RAW264.7 cells at 50 uM incubated for 24 hrs in presence of LPS by MTT assay; assay type: cell-based; conditions: raw264.7, 24 h
Method in brief: (§1)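 RAW264.7 viability by MTT colorimetric assay after 24 h with compounds at 50 μM, with or without LPS (1 μg/mL).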

RAW264.7 [2] = test: Cytotoxicity against mouse RAW264.7 cells at 50 uM incubated for 24 hrs in absence of LPS by MTT assay; assay type: cell-based; conditions: raw264.7, 24 h; method in brief: as §1
[3] = Antioxidant activity assessed as nitric oxide free radical scavenging activity by UV-visible spectroscopy; assay type: functional
Method in brief: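 Compounds in DMSO, made up with MeOH, mixed with 10 mM sodium nitroprusside in PBS; room temperature 150 min. Scavenging % = (control − sample)/control × 100, MeOH blank as control; ascorbic acid standard. IC50, mean ± SD of three experiments.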

RAW264.7 [4] = test: Antiinflammatory activity in mouse RAW264.7 cells assessed as inhibition of LPS-induced nitric oxide generation incubated for 24 hrs; assay type: functional, cell-based; conditions: RAW264.7, 24 h
Method in brief: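 Nitrite in supernatant reacted with Griess reagent (sulfanilamide/phosphoric acid plus naphthylethylenediamine), A540 read, calibrated against NaNO2 standard. IC50 versus vehicle control, mean ± SD of three experiments; celastrol positive control.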

RAW264.7 [5] = test: Antiinflammatory activity in mouse RAW264.7 cells assessed as reduction of LPS-induced IkappaBalpha resynthesis at 30 uM pre-treated for 30 mins before LPS challenge by immunoblot; assay type: functional, cell-based
Method in brief: (§2)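 30 min pretreatment of RAW264.7 cells with compound, then LPS (1 μg/mL). Lysis in ice-cold Tris-HCl pH 7.5/NP-40 buffer with protease/phosphatase inhibitors. SDS-PAGE, PVDF transfer, skim-milk block, anti-IκB-α antibody, HRP secondary, ECL detection.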

RAW264.7 [6] = test: Antiinflammatory activity in mouse RAW264.7 cells assessed as reduction of LPS-induced IkappaBalpha degradation at 30 uM pre-treated for 30 mins before LPS challenge and measured after 15 mins by immunoblot; assay type: functional, cell-based; method in brief: as §2
RAW264.7 [7] = test: Antiinflammatory activity in mouse RAW264.7 cells assessed as reduction of LPS-induced IkappaBalpha degradation at 30 uM pre-treated for 30 mins before LPS challenge and measured after 10 mins by immunoblot; assay type: functional, cell-based; method in brief: as §2
RAW264.7 [8] = test: Effect on alpha-tubulin protein expression in mouse RAW264.7 cells up to 10 uM pre-treated for 30 mins before LPS challenge for 18 hrs by immunoblot; assay type: functional, cell-based
Method in brief: (§3)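 Cells pretreated 30 min with compound (0−10 μM), then LPS 1 μg/mL for 18 h. Total lysates in ice-cold Tris-HCl pH 7.5/NP-40 buffer; 50 μg protein per lane by SDS-PAGE, PVDF, skim-milk block, anti-iNOS and anti-α-tubulin antibodies, HRP secondary, ECL. iNOS densitometry normalized to α-tubulin.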

RAW264.7 [9] = test: Antiinflammatory activity in mouse RAW264.7 cells assessed as reduction of LPS-induced iNOS protein expression pre-treated for 30 mins before LPS challenge for 18 hrs by immunoblot; assay type: functional, cell-based; method in brief: as §3
RAW264.7 [10] = test: Antiinflammatory activity in mouse RAW264.7 cells assessed as inhibition of LPS-induced TNFalpha production incubated for 24 hrs by ELISA; assay type: functional, cell-based; conditions: RAW264.7, 24 h
Method in brief: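 RAW264.7 cells (1 × 10^5 cells/well) stimulated with 1 μg/mL LPS for 24 h with test compounds; TNF-α in culture supernatant quantified by ELISA. IC50 relative to vehicle control; mean ± SD of three repeated experiments. Celastrol positive control.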

RAW264.7 [11] = test: Antiinflammatory activity in mouse RAW264.7 cells assessed as reduction of LPS-induced IkappaBalpha degradation at 30 uM pre-treated for 30 mins before LPS challenge and measured after 5 mins by immunoblot; assay type: functional, cell-based; method in brief: as §2

IC50 [3]	IC50 (RAW264.7 [4])	IC50 (RAW264.7 [10])	SMILES	Activity (RAW264.7 [1])	Activity (RAW264.7 [2])	Activity (RAW264.7 [5])	Activity (RAW264.7 [6])	Activity (RAW264.7 [7])	Activity (RAW264.7 [8])	Activity (RAW264.7 [9])	Activity (RAW264.7 [11])
65.3 µM	42.4 µM	–	O=C1c2ccc(O)cc2OC[C@@H]1Cc1ccc(O)c(O)c1	Non-toxic	Non-toxic	–	–	–	–	–	–
103 µM	3.5 µM	5.8 µM	COc1cc(O)c2c(=O)c(OC)c(-c3ccc(O)c(O)c3)oc2c1	Non-toxic	Non-toxic	Active	Active	Active	inactive	Dose-dependent effect	–
113 µM	12.2 µM	> 50 µM	O=Cc1ccc(O)cc1O[C@H](O)c1ccc(O)c(O)c1 [CAESALPINIAPHENOL D]	Non-toxic	Non-toxic	–	–	–	inactive	Dose-dependent effect	–
95.6 µM	> 50 µM	–	O=C1OCC=C1C[C@@]1(O)COc2cc(O)ccc2C1=O [CAESALPINIAPHENOL B]	Non-toxic	Non-toxic	–	–	–	–	–	–
96.6 µM	5.7 µM	8.3 µM	O=C1/C(=C/c2ccc(O)c(O)c2)COc2cc(O)ccc21 [SAPPANONE A]	Non-toxic	Non-toxic	Active	Active	–	inactive	Dose-dependent effect	Active
85.3 µM	35 µM	–	COc1ccc(-c2oc3cc(O)cc(O)c3c(=O)c2O)cc1OC	Non-toxic	Non-toxic	–	–	–	–	–	–
103 µM	> 50 µM	–	COc1cc(C[C@@]2(O)COc3cc(O)ccc3C2=O)ccc1O [CAESALPINIAPHENOL A]	Non-toxic	Non-toxic	–	–	–	–	–	–
95.5 µM	> 50 µM	–	O=C1/C(=C/c2ccc(O)cc2)COc2cc(O)ccc21	Non-toxic	Non-toxic	–	–	–	–	–	–
86.2 µM	> 50 µM	–	O=C1COc2cc(O)ccc2-c2cc(O)c(O)cc21 [CAESALPINIAPHENOL C]	Non-toxic	Non-toxic	–	–	–	–	–	–
157 µM	> 50 µM	–	O=C1C=C[C@]23CC(COC2=C1)Cc1cc(O)c(O)cc13	Non-toxic	Non-toxic	–	–	–	–	–	–
117 µM	> 50 µM	–	O=C1c2ccc(O)cc2OC[C@]1(O)Cc1ccc(O)cc1	Non-toxic	Non-toxic	–	–	–	–	–	–
0.71 µM	–	–	O=C1O[C@H]([C@@H](O)CO)C(O)=C1O [ASCORBIC ACID]	–	–	–	–	–	–	–	–

SMILES	IC50 [3]	IC50 (RAW264.7 [4])	IC50 (RAW264.7 [10])	Activity (RAW264.7 [1])	Activity (RAW264.7 [2])	Activity (RAW264.7 [5])	Activity (RAW264.7 [6])	Activity (RAW264.7 [7])	Activity (RAW264.7 [8])	Activity (RAW264.7 [9])	Activity (RAW264.7 [11])
CC1=C(O)C(=O)C=C2C1=CC=C1[C@@]2(C)CC[C@@]2(C)[C@@H]3C[C@](C)(C(=O)O)CC[C@]3(C)CC[C@]12C [CELASTROL]	–	–	0.8 µM	–	–	–	–	–	–	–	–
